Compounds with a hit are over-represented: about 3.7% of the library has one in this group of screens.
MC4R antagonist: blocks human MC4R cAMP signaling | P32245 | MC4R-expressing cells, MTII-stimulated cAMP, LANCE TR-FRET | inhibition, % at 6.5 µM | 360,000 tested, 0.48% active | AID 540295;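 active = inhibition above its plate's cutoff, the mean of tested wells on that plate plus 3 SD, cut at about 29% in these data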;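 also: 0% = Melanotan II alone and 100% = Melanotan II plus saturating MCL0020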
Target sequence (P32245 whole entry, looked up): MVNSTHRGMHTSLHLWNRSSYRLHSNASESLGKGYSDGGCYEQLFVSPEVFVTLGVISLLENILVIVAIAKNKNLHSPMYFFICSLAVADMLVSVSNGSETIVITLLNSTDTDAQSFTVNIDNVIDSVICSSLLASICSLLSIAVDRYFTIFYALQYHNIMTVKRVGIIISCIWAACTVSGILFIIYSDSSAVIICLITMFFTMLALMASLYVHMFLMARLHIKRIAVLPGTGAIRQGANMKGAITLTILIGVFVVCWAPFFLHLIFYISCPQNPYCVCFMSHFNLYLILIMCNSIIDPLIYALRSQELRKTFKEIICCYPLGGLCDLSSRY
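Assay system: U2OS-MC4R stable cell line; Also added: Melanotan II; Technique: Eu-cAMP/anti-cAMP TR-FRET, emission 671 nm; Times: 30-min compound, 1-h challenge, 1-h detection, room temperature.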
Granule exo inh: lytic granule exocytosis inhibition. TALL-104 LAMP-1 surface exposure, flow cytometry; cells stimulated with thapsigargin and PMA. inhibition, % at 10 µM. 360,000 tested, 0.66% active;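 active = inhibition above about 55%, limit read from the data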
MC4R barr agon: agonists of human melanocortin 4 receptor (MC4R) beta-arrestin | P32245 | U2OS MC4R beta-arrestin complementation, luminescence; percent of melanotan II response, DMSO zero | activation, % at 8.9 µM | 360,000 tested, 0.98% active | AID 540308;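 active = activation above a per-plate cutoff, the mean activation of sample wells on that plate plus 3 SD, cut at about 8% in these data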
EBI2 block: EBI2 (human) antagonism; inhibition, % at 5 µM; AID 651636; EBI2 beta-arrestin recruitment, luminescence, 7a,25-OHC stimulated; P32249; 360,000 tested, 0.81% active; in the data active = inhibition above about 38%;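 also: enzyme fragment complementation signal reports receptor beta-arrestin coupling in cells; 0% = agonist plus DMSO wells and 100% = wells without agonist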
Myeloid diff 2: myeloid differentiation induction | ER-HoxA9 myeloid progenitors, lysozyme-GFP differentiation, flow cytometry | calls only at 10 µM | 360,000 tested, 1% active;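 active = normalized GFP-positive differentiation at or above the plate's own cutoff, the solvent-only control mean plus 3 SD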;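 also: cells exposed to compound for four days before flow analysis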
* = called active by the depositor; i = inactive; ? = inconclusive; . = not tested or not shown; + = active, no number.

SMILES | MC4R antagonist | Granule exo inh | MC4R barr agon | EBI2 block | Myeloid diff 2
Cn1ncc(Br)c1N1C(=O)CCC1=O | -3 | -2 | 0 | 5 | i
O=C(NCCCNCc1ccccc1)c1ccncc1 | -4 | -2 | 0 | -1 | i
CC(=O)c1ccc(N2CCN(S(=O)(=O)c3ccc4c(c3)NC(=O)CC(=O)N4)CC2)cc1 | -1 | -1 | -2 | 1 | +
O=C(c1ccc(Cl)cc1)N1CCC(C(=O)N2CCN(c3ncccn3)CC2)CC1 | 5 | 3 | -3 | 48* | i
CCOc1ccc(Nc2nc(NCC3CCCO3)c3ccccc3n2)cc1 (stereo not drawn) | 8 | 11 | 3 | 66* | i
CC(C)(C)c1ccc(/C=C/C(=O)N2CCCCC2)cc1 | 5 | -16 | -1 | 1 | i
CCOC(=O)N1CCC(n2c(=S)[nH]c3cc(OCC)c(OCC)cc3c2=O)CC1 | 1 | 1 | -1 | 60* | i
CCOC(=O)c1sc(NC(=O)CCCn2nc([N+](=O)[O-])c(Cl)c2C)c(C(=O)OCC)c1C | 11 | 0 | 0 | 2 | ?
COC(=O)c1ccccc1S(=O)(=O)N1CCC(C(=O)NCCC2=CCCCC2)CC1 | 3 | 0 | -1 | 1 | i
Cc1ccc2oc(C(=O)N(C)Cc3ccon3)c(C)c2c1 | 1 | 0 | 1 | -2 | i
CCOc1ccc(NS(=O)(=O)c2ccc3c(c2)CCN3C(C)=O)cc1 | 11 | 1 | 2 | -2 | +
O=C(c1cccc(OC2CCN(Cc3cccc(OCCO)c3)CC2)c1)N1CCCC1 | 21 | -2 | -3 | -11 | +
CC(=O)Nc1sc(/C(C#N)=C\c2cccc(Cl)c2)nc1-c1ccc(C)cc1 | 9 | -4 | -2 | 10 | +
N=c1c(C(=O)NCc2ccco2)cc2c(=O)n3ccccc3nc2n1Cc1ccc(Cl)cc1 | 2 | 64* | -3 | 26 | i
CCCn1nc([N+](=O)[O-])c(C(C#N)c2nc3ccccc3o2)c(Cl)c1=O (stereo not drawn) | 1 | 18 | -3 | 3 | i
Cc1ccc(C)n1NC(=O)c1ccccc1 | 1 | -1 | -2 | 7 | i
CCC(=O)N1CCN(c2cc(C)ccc2C)CC1 | -3 | 4 | -3 | 4 | i
CC[C@H]1c2[nH]c3ccccc3c2C[C@H]2C(=O)N(c3ccc(F)cc3)C(=O)N21 | 10 | 1 | 4 | 48* | i
Cc1ccc2c(c1C)-c1c(ccc(C)c1C)C(=O)C2=O | -30 | 106* | 4 | -88 | .
CC(C)Oc1cc(F)ccc1-c1cc(C(=O)NCCCn2ccnc2)[nH]n1 | 0 | -7 | 0 | -4 | ?
N#C/C(=C\Nc1ccccc1SC(F)(F)F)c1nc(-c2ccccc2)cs1 | 19 | -4 | -2 | -1 | i
OC(c1ccc(-c2ccccc2)cc1)c1ncc(-c2ccc(C(F)(F)F)cc2)[nH]1 (stereo not drawn) | 11 | -1 | 9.5* | 8 | i
CCOc1ccc(Br)cc1C(=O)Nc1ccc(C(=O)NCC(C)C)cc1 | -6 | 10 | 4 | 5 | +
COc1ccccc1OCc1ccc(C(=O)NN)o1 | 2 | -5 | -1 | -17 | +
CCN1c2ccccc2NC2C1C(C(C)=O)C(=O)N2c1ccc(Cl)cc1 (stereo not drawn) | 6 | 22 | -1 | 13 | +
SMILES | MC4R antagonist | Granule exo inh | MC4R barr agon | EBI2 block | Myeloid diff 2
CCn1nc(C)c(Br)c1C(=O)Sc1ccccc1Cl | -16 | 69* | -3 | -32 | i
CCOC(=O)c1cnn(-c2nc(OC)cc(OC)n2)c1C(F)(F)F | 0 | 7 | -2 | -3 | i
O=C(/C=C/c1ccccc1)NCC(=O)N/N=C/c1ccco1 | 1 | 76* | -4 | -6 | i
COc1ccc(S(=O)(=O)N(Cc2ccccc2)Cc2nc3ccccc3c(=O)[nH]2)cc1 | 10 | 1 | -2 | 14 | i
CN1CCC(N(C)C(=O)c2cc(-c3ccccc3Cl)nc3ccccc23)CC1 | -3 | 1 | -1 | -20 | +
COc1ccc(NC(=S)NCc2cccnc2)cc1 | 9 | -5 | -3 | 3 | i
CCCCCCSc1ccc(-c2nc3ccc(Cl)cn3c2NCCCC)cc1OC | 7 | 1 | -2 | 38 | i
O=C(COC(=O)/C=C/c1ccccc1Cl)NC(=O)NCc1ccccc1 | -2 | 4 | 8.4* | -12 | i
Cc1cc(C(O)c2ncc(-c3ccccc3F)[nH]2)ccc1F (stereo not drawn) | 0 | 0 | 0 | 1 | i
Cc1ccc(NC(=O)CSc2nnnn2C2CC2)cc1S(=O)(=O)N1CCOCC1 | -1 | -1 | 1 | -5 | i
COc1ccc(OC)c(S(=O)(=O)ON2C(=O)c3ccccc3C2=O)c1 | 13 | -7 | 0 | -6 | +
O=C(NNC(=O)C1CCN(S(=O)(=O)c2ccc(Cl)cc2)CC1)c1ccccc1O | 3 | 3 | -1 | -2 | i
CCOC(=O)c1ccc2ncc(C(=O)OCC)c(NCCN3CCOCC3)c2c1 | 10 | 10 | -1 | 36 | i
CCC(=O)N1Cc2cc(C(=O)Nc3nccs3)nc(-c3cccc(-c4ccccc4OC)c3)c2[C@H]1CCO | . | 10 | . | -4 | i
CS(=O)(=O)N(CC(=O)N1CCN(Cc2ccccc2)CC1)c1ccccc1Br | 0 | 21 | 0 | -3 | i
COc1ccc2nc(C)cc(NCc3ccc(F)cc3)c2c1 | -2 | 35 | 0 | 9 | +
Cc1cc2oc(C(=O)N(Cc3ccccc3)c3ccccn3)cc(=O)c2cc1Cl | 11 | 57* | 1 | 8 | i
COc1ccc2cc1Oc1ccc(cc1)CC1c3c(cc(OC)c4c3Oc3cc5c(cc3O4)CCNC5C2)CCN1C (stereo not drawn) | 6 | 18 | 45* | 14 | +
O=C(Nc1ccc(N2CCOCC2)cc1)c1cccc2c(Br)cccc12 | 2 | 12 | 2 | 21 | i
O=[N+]([O-])c1ccc(Nc2ccccc2O)c([N+](=O)[O-])c1 | -3 | -7 | -2 | -11 | +
O=c1oc(/C=C/c2ccc([N+](=O)[O-])s2)nc2ccccc12 | 21 | 9 | -1 | -2 | +
COc1ccc(NC(=O)c2cccc3ccccc23)cc1OC | 10 | -7 | -1 | 3 | i
N#Cc1c(-c2ccc3c(c2)OCO3)cc[nH]c1=O | 8 | 8 | -1 | 2 | i
Cc1cccc(N(Cc2ccccc2)C(=O)c2ccc(CS(C)(=O)=O)cc2)c1 | 9 | 3 | -2 | 3 | i
Cc1cccc(C(=O)NC2CCN(CC(=O)N3CCOCC3)CC2)c1 | 6 | 1 | -2 | -5 | i
